From ChEMBL document CHEMBL3351935, “The synthesis, antimalarial activity and CoMFA analysis of novel aminoalkylated quercetin analogs” (Bioorg Med Chem Lett, 2015)
Converted amounts (≈) assume the structure as drawn.

Tests used:
[1] = system: Plasmodium falciparum; assay: Antimalarial activity against chloroquine-resistant/mefloquine-sensitive Plasmodium falciparum W2 by malaria SYBR green 1-based fluorescence (MSF) assay; type: functional, organism-based
[2] = system: Plasmodium falciparum; assay: Antimalarial activity against chloroquine /mefloquine/pyrimethamine-resistant Plasmodium falciparum C235 by malaria SYBR green 1-based fluorescence (MSF) assay; type: functional, organism-based
[3] = system: Plasmodium falciparum; assay: Antimalarial activity against chloroquine-sensitive/mefloquine-resistant Plasmodium falciparum D6 by malaria SYBR green 1-based fluorescence (MSF) assay; type: functional, organism-based
[4] = Aqueous solubility of the compound at 1 mM by UV spectroscopic assay; type: physicochemical; conditions: buffer
In short: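 Modified UV-spectroscopic method on the free base. A 1 mM DMSO stock was diluted to 4, 8, 12, 16 and 20 μM (2% DMSO in water) to build calibration curves. Each compound was suspended in medium to saturation, centrifuged at 8000 rpm for 10 min and filtered. Absorbance was read at 280 nm, 25 °C, and concentration was taken from the calibration best-fit line.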

[5] = system: Plasmodium falciparum; assay: Antigametocytocidal activity against Plasmodium falciparum NF54-pfs16-[…] early (1 to 3) gametocyte assessed as viability after 72 hrs by MitoTracker Red CM-H2XRos/micro-plate confocal imaging system; type: functional, organism-based; conditions: NF54, 72 h
[6] = system: Plasmodium falciparum; assay: Antigametocytocidal activity against Plasmodium falciparum NF54-pfs16-[…] late (4 to 6) gametocyte assessed as viability at 40 uM after 72 hrs by MitoTracker Red CM-H2XRos/micro-plate confocal imaging system; type: functional; conditions: NF54, 72 h
[7] = target: Intercellular adhesion molecule 1 (Homo sapiens) (UniProt P05362); assay: Inhibition of human type O erythrocyte ICAM1-mediated Plasmodium falciparum infection with at 50 uM
[8] = system: Plasmodium falciparum; assay: Antigametocytocidal activity against Plasmodium falciparum NF54-pfs16-[…] late (4 to 6) gametocyte assessed as viability after 72 hrs by MitoTracker Red CM-H2XRos/micro-plate confocal imaging system; type: functional, organism-based; conditions: NF54, 72 h

Sequence of Intercellular adhesion molecule 1 (Homo sapiens) (P05362 whole entry): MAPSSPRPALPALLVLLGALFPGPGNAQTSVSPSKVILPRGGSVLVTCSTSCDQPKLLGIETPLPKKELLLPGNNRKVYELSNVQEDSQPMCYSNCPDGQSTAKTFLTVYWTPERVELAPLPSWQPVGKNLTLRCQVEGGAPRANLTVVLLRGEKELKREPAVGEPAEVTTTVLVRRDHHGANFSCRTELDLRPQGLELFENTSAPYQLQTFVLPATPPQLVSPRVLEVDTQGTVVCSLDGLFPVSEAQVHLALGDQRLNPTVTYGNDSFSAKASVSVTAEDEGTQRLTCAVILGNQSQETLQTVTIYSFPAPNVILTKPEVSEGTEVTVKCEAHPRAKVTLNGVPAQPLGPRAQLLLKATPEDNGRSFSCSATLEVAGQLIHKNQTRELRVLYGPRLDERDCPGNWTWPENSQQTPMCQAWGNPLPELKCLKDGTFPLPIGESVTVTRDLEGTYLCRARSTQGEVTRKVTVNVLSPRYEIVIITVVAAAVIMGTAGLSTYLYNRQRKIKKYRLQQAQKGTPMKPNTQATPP

Compound: O=c1c(O)c(-c2ccc(O)c(O)c2)oc2c(CNCc3ccccc3)c(O)cc(O)c12
- IC50 [1]: > 2180 nM
- IC50 [2]: > 2180 nM
- IC50 [3]: > 2180 nM
- solubility at 1000 µM [4]: 49 µM (≈ 20.6 µg/mL)

Compound: O[C@@H](c1cc(C(F)(F)F)nc2c(C(F)(F)F)cccc12)[C@H]1CCCCN1 [(S,R)-MEFLOQUINE]
- IC50 [1]: 7 nM
- IC50 [2]: 77 nM

Compound: O=c1c(O)c(-c2ccc(O)c(O)c2)oc2c(CNCCc3cccc(F)c3)c(O)cc(O)c12
- IC50 [1]: 130 nM
- IC50 [2]: 88 nM
- IC50 [3]: 69 nM
- solubility at 1000 µM [4]: 275 µM (≈ 125 µg/mL)

Compound: O=c1c(O)c(-c2ccc(O)c(O)c2)oc2c(CNCCc3ccc(Cl)cc3Cl)c(O)cc(O)c12
- IC50 [1]: 71 nM
- IC50 [2]: 79 nM
- IC50 [3]: 65 nM
- IC50 [5]: 9670 nM
- solubility at 1000 µM [4]: 168 µM (≈ 84.7 µg/mL)
- inhibition at 40 µM [6]: 100%

Compound: O=c1c(O)c(-c2ccc(O)c(O)c2)oc2c(CNCCc3c(Cl)cccc3Cl)c(O)cc(O)c12
- IC50 [1]: 230 nM
- IC50 [2]: 150 nM
- IC50 [3]: 160 nM
- solubility at 1000 µM [4]: 199 µM (≈ 100 µg/mL)

Compound: O=c1c(O)c(-c2ccc(O)c(O)c2)oc2cc(O)cc(O)c12 [QUERCETIN]
- IC50 [1]: 2900 nM
- IC50 [2]: 13000 nM
- IC50 [3]: 9000 nM
- solubility at 1000 µM [4]: 44 µM (≈ 13.3 µg/mL)

Compound: O=c1c(O)c(-c2ccc(O)c(O)c2)oc2c(CN3CCCCC3)c(O)c(CN3CCCCC3)c(O)c12
- IC50 [1]: 1200 nM
- IC50 [2]: 3100 nM
- IC50 [3]: 1700 nM
- solubility at 1000 µM [4]: 247 µM (≈ 123 µg/mL)

Compound: O=c1c(O)c(-c2ccc(O)c(O)c2)oc2c(CNCCc3ccc(F)cc3)c(O)cc(O)c12
- IC50 [1]: 290 nM
- IC50 [2]: 150 nM
- IC50 [3]: 140 nM
- solubility at 1000 µM [4]: 136 µM (≈ 61.7 µg/mL)

Compound: O=C(O[C@@H]1Cc2c(O)cc(O)cc2O[C@@H]1c1cc(O)c(O)c(O)c1)c1cc(O)c(O)c(O)c1 [EPIGALOCATECHIN GALLATE]
- IC50 [1]: 1400 nM
- inhibition [7]: 85%
- IC50 [2]: 610 nM
- IC50 [3]: 73 nM

Compound: O=c1c(O)c(-c2ccc(O)c(O)c2)oc2c(CNCc3ccc(F)cc3)c(O)cc(O)c12
- IC50 [1]: 720 nM
- IC50 [2]: 700 nM
- IC50 [3]: 410 nM
- solubility at 1000 µM [4]: 212 µM (≈ 93.2 µg/mL)

Compound: COc1ccc(C[C@H](N)C(=O)N[C@H]2[C@@H](O)[C@H](n3cnc4c(N(C)C)ncnc43)O[C@@H]2CO)cc1 [PUROMYCIN]
- IC50 [5]: 175 nM
- IC50 [8]: 194 nM

Compound: O=c1c(O)c(-c2ccc(O)c(O)c2)oc2c(CNCc3cccc(Cl)c3)c(O)cc(O)c12
- IC50 [1]: 260 nM
- IC50 [2]: 220 nM
- IC50 [3]: 190 nM
- solubility at 1000 µM [4]: 107 µM (≈ 48.8 µg/mL)

Compound: O=c1c(O)c(-c2ccc(O)c(O)c2)oc2c(CNCc3ccco3)c(O)cc(O)c12
- IC50 [1]: > 2230 nM
- IC50 [2]: > 2230 nM
- IC50 [3]: > 2230 nM
- solubility at 1000 µM [4]: 40 µM (≈ 16.5 µg/mL)
